Assay results taken from PMC5023007 (Bioorganic & medicinal chemistry, 2016).

target: T1, ATX (Homo sapiens, UniProt Q13822); assay: ATX activity assay with FS-3 substrate; type: biochemical; settings: 10 μM compound, 10 nM ATX, 1 μM FS-3
How it was run: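 Purified human FLAG-tagged ATX at 10 nM with 10 µM test compound and 1 µM FS-3 in 50 mM Tris pH 8.0, 30 µM BSA, 1 mM CaCl2, 1 mM MgCl2, 5 mM KCl, 140 mM NaCl. Fluorescence (ex 485/em 520 nm) was read every 2 min for 60 min at 37°C, in triplicate. Signal was normalized to no-ATX (0%) and ATX-without-compound (100%). Interference was checked with 100 nM carboxyfluorescein ± compound.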

Row | FS-3 Inhibition (%) | Structure (SMILES)
1 | false positive | CC(C)(C)CN(Cc1cccc(CN)c1)C(=O)c1ccc(-c2ccc(F)cc2)nc1 [GRI 792685]

same assay, conditions: read-out: FS-3 Inhibition (%), 10 μM compound, 10 nM ATX, 1 μM FS-3

Row | inhibition at 10 µM [%] | Structure (SMILES)
2 | 54.1 ± 0.2 | CCCCCCCCCCCCCC(=O)NC(CCC(=O)O)C(=O)O (stereo not shown) [GRI 96880]
3 | 65.5 ± 3.2 | O=C(CCCOc1ccc(Cl)cc1Cl)N1CCN(c2ccc([N+](=O)[O-])cc2)CC1 [GRI 392104]
4 | 48 ± 4.4 | COc1ccc2c(c1)C(NCc1cc(OC)c(OC)cc1N)CCO2 (stereo not shown) [GRI 93694]

Row | Structure (SMILES) | inhibition at 10 µM [%]
5 | CC(=O)OC1(C(=O)COC(=O)c2ccco2)CC2CCC3C4C=CC(=O)CC4(C)CCC3C2(C)C1 (stereo not shown) [GRI 519441] | 59.7 ± 1.7

target: T1, ATX; assay: ATX activity assay with pNP-TMP substrate; type: biochemical; settings: read-out: pNP-TMP Inhibition (%)
How it was run: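 Runs were in triplicate with human FLAG-fusion ATX, purified, at 10 nM, 10 µM test compound and 1 mM pNP-TMP. Buffer was 50 mM Tris pH 8.0 containing 30 µM BSA, 1 mM CaCl2, 1 mM MgCl2, 5 mM KCl and 140 mM NaCl. Absorbance at 405 nm was read every 2 min over 60 min at 37°C. Values were scaled between no-enzyme (0%) and uninhibited enzyme (100%). Interference control used 100 µM para-nitrophenol ± compound.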

Row | Structure (SMILES) | inhibition at 10 µM [%]
6 | O=C(COc1cccc(F)c1)N1CCN(c2ccc([N+](=O)[O-])cc2)CC1 [Analog 27, 2-(3-fluorophenoxy)-1-(4-(4-nitrophenyl)piperazin-1-yl)ethanone] | -14.1 ± 2.3
7 | O=C(O)c1ccc(N2CCN(C(=O)COc3cccc(F)c3)CC2)cc1 [Analog 60, 4-(4-(2-(3-fluorophenoxy)acetyl)piperazin-1-yl)benzoic acid] | -36.5 ± 6.3
8 | O=C(COc1ccc(Cl)cc1Cl)N1CCN(c2ccc([N+](=O)[O-])cc2)CC1 [Analog 32, 2-(2,4-dichlorophenoxy)-1-(4-(4-nitrophenyl)piperazin-1-yl)ethanone] | -14.9 ± 4.7
9 | O=C(O)c1ccc(N2CCN(C(=O)COc3cccc(C(F)(F)F)c3)CC2)cc1 [Analog 61, 4-(4-(2-(3-(trifluoromethyl)phenoxy)acetyl)piperazin-1-yl)benzoic acid] | -11.4 ± 2.6
10 | O=C(COc1ccccc1F)N1CCN(c2cccc([N+](=O)[O-])c2)CC1 [Analog 13, 2-(2-fluorophenoxy)-1-(4-(3-nitrophenyl)piperazin-1-yl)ethanone] | -14.7 ± 2.9
11 | O=C(COc1ccccc1F)N1CCN(c2ccc([N+](=O)[O-])cc2)CC1 [Analog 24, 2-(2-fluorophenoxy)-1-(4-(4-nitrophenyl)piperazin-1-yl)ethanone] | -22.7 ± 4.2
12 | CC(=O)OC1(C(=O)COC(=O)c2ccco2)CC2CCC3C4C=CC(=O)CC4(C)CCC3C2(C)C1 (stereo not shown) [GRI 519441] | -45.4 ± 2.5
13 | O=C(O)c1ccc(N2CCN(C(=O)COc3ccccc3F)CC2)cc1 [Analog 57, 4-(4-(2-(2-fluorophenoxy)acetyl)piperazin-1-yl)benzoic acid] | -12 ± 6

Next, values leading:

Row | inhibition at 10 µM [%] | Structure (SMILES)
14 | -12.1 ± 1.2 | O=C(COc1ccc(F)cc1)N1CCN(c2ccc([N+](=O)[O-])cc2)CC1 [Analog 30, 2-(4-fluorophenoxy)-1-(4-(4-nitrophenyl)piperazin-1-yl)ethanone]
15 | -11.9 ± 1.3 | O=C(COc1ccccc1Cl)N1CCN(c2ccc([N+](=O)[O-])cc2)CC1 [Analog 23, 2-(2-chlorophenoxy)-1-(4-(4-nitrophenyl)piperazin-1-yl)ethanone]

target: LPA2 (Homo sapiens, UniProt Q9HBW0); assay: Calcium mobilization assay, potentiation of LPA effect at LPA2; type: cell-based; settings: supplemental figure
Sequence (Q9HBW0 whole entry, species assumed): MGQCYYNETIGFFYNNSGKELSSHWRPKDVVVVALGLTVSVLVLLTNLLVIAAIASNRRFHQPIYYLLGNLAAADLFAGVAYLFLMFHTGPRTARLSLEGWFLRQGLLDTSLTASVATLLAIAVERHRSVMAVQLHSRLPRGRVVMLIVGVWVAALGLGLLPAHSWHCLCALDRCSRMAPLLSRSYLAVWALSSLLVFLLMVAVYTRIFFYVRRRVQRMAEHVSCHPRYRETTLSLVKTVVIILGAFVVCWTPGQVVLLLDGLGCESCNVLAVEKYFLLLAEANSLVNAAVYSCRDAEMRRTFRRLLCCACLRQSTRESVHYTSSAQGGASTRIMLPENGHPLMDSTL

Row | Structure (SMILES) | potentiation of LPA effects at LPA2
16 | O=C(COc1cc(Cl)cc(Cl)c1)N1CCN(c2cccc([N+](=O)[O-])c2)CC1 [Analog 22, 2-(3,5-dichlorophenoxy)-1-(4-(3-nitrophenyl)piperazin-1-yl)ethanone] | modest potentiation of LPA effects at LPA2
